What all share (format): subcellular, Brain
The target of one assay is D(1A) dopamine receptor (Rattus norvegicus, UniProt P18901). In words: The compound has been evaluated for its binding affinity towards Dopamine receptor D1 by displacing the radioligand [3H]SCH-23390 (1.5 nM) in rat striatal synaptosomes. The procedure, abridged: (§1)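 Rat striatal synaptosomes were incubated with a ³H-labelled radioligand. Nonspecific binding was defined with excess unlabelled ligand and subtracted: SCH23390 for D1, sulpiride for D2 and GBR12909 for the dopamine transporter. Ki was calculated from IC50 as IC50/(1+[L]/KD), where [L] is the radioligand concentration and KD its dissociation constant.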

Another assay addresses D(2) dopamine receptor (Rattus norvegicus, UniProt P61169). Description: The compound has been evaluated for its binding affinity towards Dopamine receptor D2 by displacing the radioligand [3H]YM-09151-2 (0.5 nM) in rat striatal synaptosomes. The procedure, abridged:
as §1

Assay [1] has as its target Sodium-dependent dopamine transporter (Rattus norvegicus, UniProt P23977). Description: The compound has been evaluated for its binding affinity towards Dopamine transporter by displacing the radioligand [3H]GBR-12935 (1.0 nM) in rat striatal synaptosomes. The procedure, abridged:
as §1

D(1A) dopamine receptor, sequence (P18901 whole entry): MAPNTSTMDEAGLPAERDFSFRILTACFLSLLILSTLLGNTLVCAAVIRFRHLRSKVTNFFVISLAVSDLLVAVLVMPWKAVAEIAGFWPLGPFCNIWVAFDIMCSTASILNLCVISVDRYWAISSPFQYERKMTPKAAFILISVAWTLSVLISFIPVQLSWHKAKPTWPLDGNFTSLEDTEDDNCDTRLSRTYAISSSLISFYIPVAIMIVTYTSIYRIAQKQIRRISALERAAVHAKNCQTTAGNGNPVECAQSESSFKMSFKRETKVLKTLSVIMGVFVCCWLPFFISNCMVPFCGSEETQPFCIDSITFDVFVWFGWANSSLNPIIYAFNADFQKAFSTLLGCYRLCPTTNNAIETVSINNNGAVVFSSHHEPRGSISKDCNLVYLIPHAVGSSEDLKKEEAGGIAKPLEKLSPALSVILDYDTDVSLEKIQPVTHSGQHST
D(2) dopamine receptor, sequence (P61169 whole entry): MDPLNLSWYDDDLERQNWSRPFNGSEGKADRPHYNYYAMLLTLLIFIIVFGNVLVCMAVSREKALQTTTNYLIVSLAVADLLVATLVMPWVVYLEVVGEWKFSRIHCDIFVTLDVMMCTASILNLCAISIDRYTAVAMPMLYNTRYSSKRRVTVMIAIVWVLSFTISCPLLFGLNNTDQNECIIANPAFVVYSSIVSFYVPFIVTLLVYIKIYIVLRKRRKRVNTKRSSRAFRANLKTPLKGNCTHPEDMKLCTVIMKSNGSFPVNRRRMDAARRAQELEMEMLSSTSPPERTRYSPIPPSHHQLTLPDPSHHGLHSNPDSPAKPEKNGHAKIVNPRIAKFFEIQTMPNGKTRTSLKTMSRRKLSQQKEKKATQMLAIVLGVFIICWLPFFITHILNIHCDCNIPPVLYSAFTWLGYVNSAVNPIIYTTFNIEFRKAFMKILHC
Sodium-dependent dopamine transporter, sequence (P23977 whole entry): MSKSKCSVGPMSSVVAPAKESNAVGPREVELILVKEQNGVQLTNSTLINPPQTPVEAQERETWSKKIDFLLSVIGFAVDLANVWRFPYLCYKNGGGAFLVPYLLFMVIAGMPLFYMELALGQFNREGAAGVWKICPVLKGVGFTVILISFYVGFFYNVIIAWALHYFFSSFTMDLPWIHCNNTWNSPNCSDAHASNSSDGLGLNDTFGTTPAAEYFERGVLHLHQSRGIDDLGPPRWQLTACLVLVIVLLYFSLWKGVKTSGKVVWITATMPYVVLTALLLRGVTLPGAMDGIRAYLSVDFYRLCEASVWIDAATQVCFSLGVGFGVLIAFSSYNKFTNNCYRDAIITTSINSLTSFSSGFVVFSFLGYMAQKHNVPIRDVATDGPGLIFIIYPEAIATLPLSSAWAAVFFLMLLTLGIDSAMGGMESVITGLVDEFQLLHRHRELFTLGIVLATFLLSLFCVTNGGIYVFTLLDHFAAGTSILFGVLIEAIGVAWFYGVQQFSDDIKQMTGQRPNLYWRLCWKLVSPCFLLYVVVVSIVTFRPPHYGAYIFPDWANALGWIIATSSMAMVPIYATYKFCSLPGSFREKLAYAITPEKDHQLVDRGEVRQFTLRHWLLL

In the case of `c1ccc(CC2NCCc3ccccc32)cc1` (centres undefined), the figures for the Ki (on D(1A) dopamine receptor; at D(2) dopamine receptor; in assay [1]) were 249 µM, 3.57 µM and 36.6 µM, respectively.
On the same counts, the results for `Oc1cc2c(cc1O)C(Cc1ccccc1)NCC2` (centres undefined) are 9.27 µM, 0.64 µM and 57.6 µM.
As to `Oc1ccc(CC2NCCc3ccccc32)cc1O` (centres undefined), the values for the inhibition constant (Ki) (at D(1A) dopamine receptor; on D(2) dopamine receptor; in assay [1]) were 175 µM, 8.79 µM and 21.5 µM, respectively.

Source of the values: ChEMBL document CHEMBL1133134, “Inhibition of dopamine receptors by endogenous amines: binding to striatal receptors and pharmacological effects on locomotor activity” (Bioorg Med Chem Lett, 2000).
